Series [1] concerns Mus musculus. As to the kind of experiment: Anticonvulsant activity in ip dosed Albino Swiss CD-1 mouse assessed as dose required to protect against 50 Hz current-induced seizure. Type of series: functional. Conditions: Swiss CD-1, ip.
The test system of series [2] is Mus musculus. As to the kind of experiment: Antidepressant-like activity in Albino Swiss CD-1 mouse assessed as immobility time at 10 mg/kg, ip administered 30 mins prior to test measured for last 4 mins of 6 mins observation by forced swim test (reference value: 153.9 to 201.9 secs). Type of series: functional.
In series [3] the target is T1, 5-hydroxytryptamine receptor 1A (Homo sapiens) (UniProt P08908).
T1 sequence (whole entry): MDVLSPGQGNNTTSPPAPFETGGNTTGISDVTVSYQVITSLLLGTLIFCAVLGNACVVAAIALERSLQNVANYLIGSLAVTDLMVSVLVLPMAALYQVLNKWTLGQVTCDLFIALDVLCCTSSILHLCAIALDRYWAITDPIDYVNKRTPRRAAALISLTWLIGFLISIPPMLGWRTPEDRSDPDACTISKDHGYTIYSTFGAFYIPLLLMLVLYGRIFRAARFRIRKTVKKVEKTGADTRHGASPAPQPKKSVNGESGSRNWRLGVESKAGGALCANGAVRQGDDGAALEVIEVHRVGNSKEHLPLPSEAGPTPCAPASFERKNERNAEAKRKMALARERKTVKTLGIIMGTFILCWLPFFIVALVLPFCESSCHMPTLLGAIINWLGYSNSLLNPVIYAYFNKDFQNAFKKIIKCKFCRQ
As to the kind of experiment: Agonist activity at human 5-HT1A receptor expressed in CHO-K1 cells co-expressing Galpha16 assessed as increase in calcium mobilization measured for 30 secs by aequorin-derived luminescence assay relative to serotonin. Type of series: functional, cell-based. Background: Calcium flux is commonly read through the fluorescence of an indicator in the cells.

The target of series [4] is T1, 5-hydroxytryptamine receptor 1A (Homo sapiens). As to the kind of experiment: Antagonist activity at human 5-HT1A receptor expressed in CHO-K1 cells co-expressing Galpha16 assessed as decrease in serotonin-induced calcium mobilization preincubated for 25 mins followed by serotonin challenge measured for 30 secs by aequorin-derived luminescence assay relative to control. Type of series: functional, cell-based.

For series [5], the target named is 5-hydroxytryptamine receptor 6 (Homo sapiens, UniProt P50406). As to the kind of experiment: Displacement of [3H]LSD from recombinant human 5-HT6 receptor expressed in CHO cells cell membranes after 60 mins by liquid scintillation counting method. (In general: Loss of bound radioactivity is the signal in a displacement assay; it reports binding, not function.)

For series [6], the system named is Mus musculus. As to the kind of experiment: Toxicity in Albino Swiss CD-1 mouse assessed as effect on locomotory activity at 5 to 10 mg/kg, ip administered for 30 mins prior to test measured for 1 min. Type of series: organism-based. Conditions: in vivo. The procedure, abridged:
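Mice dosed i.p. 30 min before test; vehicle groups received 0.9% NaCl. Spontaneous locomotion scored as number of crossings during a 1-min session. Each dose compared with its own vehicle group by Student t-test; mean ± SEM, n = 8–10 mice per group.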

Series [7] relates to Mus musculus. As to the kind of experiment: Anticonvulsant activity in Albino Swiss CD-1 mouse assessed as protection against 50 Hz current-induced seizure at 30 mg/kg, ip. Type of series: functional, organism-based.
For series [8], the target named is 5-hydroxytryptamine receptor 7 (Homo sapiens, UniProt P34969). As to the kind of experiment: biochemical. Type of series: cell-based, CHO.
In series [9] the test system is Mus musculus. As to the kind of experiment: Antidepressant-like activity in Albino Swiss CD-1 mouse assessed as immobility time at 5 mg/kg, ip administered 30 mins prior to test measured for last 4 mins of 6 mins observation by forced swim test (reference value: 153.9 to 201.9 secs). Type of series: functional.
Series [10] concerns the target T1, 5-hydroxytryptamine receptor 1A (Homo sapiens). As to the kind of experiment: (§1) Antagonist activity at human 5-HT1A receptor expressed in CHO-K1 cells co-expressing Galpha16 assessed as decrease in serotonin calcium mobilization preincubated for 25 mins followed by serotonin challenge measured for 30 secs by aequorin-derived luminescence assay. Type of series: functional, cell-based.

The target of series [11] is T2, 5-hydroxytryptamine receptor 1A (Homo sapiens, UniProt P08908).
T2 sequence (P08908 whole entry): T1 sequence (whole entry)
The description is as §1. Type of series: functional, cell-based.

Series [12] has as its target T2, 5-hydroxytryptamine receptor 1A. As to the kind of experiment: Displacement of [3H]8-OH-DPAT from recombinant human 5-HT1A receptor expressed in HEK293 cell membranes after 60 mins by liquid scintillation counting method.
Series [13] deals with Mus musculus. As to the kind of experiment: Neurotoxicity in Albino Swiss CD-1 mouse assessed as motor impairment at 30 mg/kg, ip treated 30 mins prior to test by rotarod test. Type of series: toxicity, organism-based. Conditions: in vivo, 0.5 h.
The nature of series [14]: Neurotoxicity in ip dosed Albino Swiss CD-1 mouse assessed as minimum dose required to induce motor impairment treated 30 mins prior to test by rotarod test. Type of series: toxicity, organism-based. Conditions: in vivo. Background: In the rotarod test animals must keep their balance on a rotating rod.
Series [15] relates to Mus musculus. As to the kind of experiment: Antidepressant-like activity in Albino Swiss CD-1 mouse assessed as immobility time at 20 mg/kg, ip administered 30 mins prior to test measured for last 4 mins of 6 mins observation by forced swim test (reference value: 153.9 to 201.9 secs). Type of series: functional.
The next series addresses D(2) dopamine receptor (Homo sapiens, UniProt P14416). As to the kind of experiment: Displacement of [3H]methylspiperonee from recombinant human D2 receptor expressed in HEK293 cell membranes at 10^-5 M after 60 mins by liquid scintillation counting method.
Series [16] addresses 5-hydroxytryptamine receptor 2A (Homo sapiens, UniProt P28223). As to the kind of experiment: biochemical. Type of series: cell-based, HEK293.
The test system of series [17] is Mus musculus. As to the kind of experiment: Toxicity in Albino Swiss CD-1 mouse assessed as death at 15 to 30 mg/kg, ip. Type of series: organism-based. Conditions: in vivo. The procedure, abridged: (§2)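 Deaths counted in mice during maximal electroshock (MES) seizure testing after i.p. dosing, 6 mice per dose (3 or 1 at some top doses); recorded as number dead/number tested alongside protection and rotarod motor impairment (10 rpm); untreated control group included.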

Series [18] deals with Mus musculus. As to the kind of experiment: Toxicity in Albino Swiss CD-1 mouse assessed as death at 100 mg/kg, ip. Type of series: organism-based. Conditions: in vivo. The procedure, abridged: as §2
The nature of series [19]: Protection index, ratio of TD50 for motor impairment in ip dosed Swiss albino CD-1 mouse to ED50 for protection against 50 Hz current-induced seizures in ip dosed Swiss albino CD-1 mouse. Type of series: toxicity, organism-based, Swiss CD-1. Conditions: in vivo, read-out: Ratio TD50/ED50.
The target of series [20] is T3, Alpha-1A adrenergic receptor (Homo sapiens, UniProt P35348).
T3 sequence (P35348 whole entry): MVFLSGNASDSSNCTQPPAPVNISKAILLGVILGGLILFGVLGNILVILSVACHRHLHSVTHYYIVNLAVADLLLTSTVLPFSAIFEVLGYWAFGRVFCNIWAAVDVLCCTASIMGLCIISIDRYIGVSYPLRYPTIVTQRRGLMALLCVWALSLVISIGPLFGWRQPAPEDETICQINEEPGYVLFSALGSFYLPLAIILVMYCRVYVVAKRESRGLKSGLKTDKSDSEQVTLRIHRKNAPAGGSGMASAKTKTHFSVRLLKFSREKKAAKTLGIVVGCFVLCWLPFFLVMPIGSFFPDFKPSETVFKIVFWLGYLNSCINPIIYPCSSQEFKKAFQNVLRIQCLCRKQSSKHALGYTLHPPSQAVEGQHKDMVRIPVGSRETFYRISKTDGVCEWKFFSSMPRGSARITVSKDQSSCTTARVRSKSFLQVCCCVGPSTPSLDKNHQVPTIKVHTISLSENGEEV
As to the kind of experiment: Displacement of [3H]prazosin from recombinant human alpha1 adrenoceptor expressed in CHO cell membranes after 30 mins by liquid scintillation counting method.

Active and inactive are the calls of the source. The calls are words filed in the database; no cut-off is given here.

What is called ED50 is the dose at which the effect has come halfway, by size or by number of responders. The Emax is the size of the effect at its maximum, as opposed to the concentration needed. By Ki is commonly meant a dissociation constant, usually derived from enzyme kinetics or from competition with a known ligand. The term Kb denotes the affinity of an antagonist, worked out from how it opposes an agonist. As a reminder, the IC50 is the midpoint of a concentration-inhibition curve. In general, TD50 refers to the 50% point of the dose-response relation for the toxic effect studied.

Chain of 5-hydroxytryptamine receptor 2A (P28223 whole entry): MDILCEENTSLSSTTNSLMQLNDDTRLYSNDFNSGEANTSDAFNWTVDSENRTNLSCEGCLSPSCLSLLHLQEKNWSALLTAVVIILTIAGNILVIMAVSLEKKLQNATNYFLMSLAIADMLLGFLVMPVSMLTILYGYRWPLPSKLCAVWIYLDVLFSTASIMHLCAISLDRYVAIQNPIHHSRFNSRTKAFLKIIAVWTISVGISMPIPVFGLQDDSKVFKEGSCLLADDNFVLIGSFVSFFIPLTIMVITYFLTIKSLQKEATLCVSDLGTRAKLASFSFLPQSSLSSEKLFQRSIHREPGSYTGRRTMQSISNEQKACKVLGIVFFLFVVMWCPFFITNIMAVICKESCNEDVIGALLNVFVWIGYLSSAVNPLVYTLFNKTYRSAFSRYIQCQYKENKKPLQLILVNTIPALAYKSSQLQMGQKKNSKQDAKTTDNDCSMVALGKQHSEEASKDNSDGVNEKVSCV
Chain of 5-hydroxytryptamine receptor 7 (P34969 whole entry): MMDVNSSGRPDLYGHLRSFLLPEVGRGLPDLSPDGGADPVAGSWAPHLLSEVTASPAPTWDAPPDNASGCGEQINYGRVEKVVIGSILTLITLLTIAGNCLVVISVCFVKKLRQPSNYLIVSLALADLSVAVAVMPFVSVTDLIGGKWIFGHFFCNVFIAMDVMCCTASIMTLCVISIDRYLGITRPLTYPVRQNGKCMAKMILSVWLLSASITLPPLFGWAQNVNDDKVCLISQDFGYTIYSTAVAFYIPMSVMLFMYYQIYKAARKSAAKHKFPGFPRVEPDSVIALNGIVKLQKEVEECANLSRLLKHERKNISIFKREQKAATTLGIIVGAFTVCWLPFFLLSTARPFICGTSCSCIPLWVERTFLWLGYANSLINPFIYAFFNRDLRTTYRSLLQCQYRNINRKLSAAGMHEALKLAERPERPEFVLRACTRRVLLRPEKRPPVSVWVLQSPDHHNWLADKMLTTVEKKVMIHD
Chain of D(2) dopamine receptor (P14416 whole entry): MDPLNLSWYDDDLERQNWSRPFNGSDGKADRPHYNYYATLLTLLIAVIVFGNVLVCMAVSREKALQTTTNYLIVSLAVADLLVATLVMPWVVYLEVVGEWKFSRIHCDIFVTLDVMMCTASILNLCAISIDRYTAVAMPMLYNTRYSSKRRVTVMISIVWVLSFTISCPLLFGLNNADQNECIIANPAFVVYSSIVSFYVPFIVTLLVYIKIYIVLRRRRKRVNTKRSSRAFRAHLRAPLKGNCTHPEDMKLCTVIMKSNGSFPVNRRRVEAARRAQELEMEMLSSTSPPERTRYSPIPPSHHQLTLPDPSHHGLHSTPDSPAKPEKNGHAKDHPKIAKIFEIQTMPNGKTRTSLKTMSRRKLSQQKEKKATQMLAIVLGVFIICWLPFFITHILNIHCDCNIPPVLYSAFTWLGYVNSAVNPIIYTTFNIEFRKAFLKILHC
Chain of 5-hydroxytryptamine receptor 6 (P50406 whole entry): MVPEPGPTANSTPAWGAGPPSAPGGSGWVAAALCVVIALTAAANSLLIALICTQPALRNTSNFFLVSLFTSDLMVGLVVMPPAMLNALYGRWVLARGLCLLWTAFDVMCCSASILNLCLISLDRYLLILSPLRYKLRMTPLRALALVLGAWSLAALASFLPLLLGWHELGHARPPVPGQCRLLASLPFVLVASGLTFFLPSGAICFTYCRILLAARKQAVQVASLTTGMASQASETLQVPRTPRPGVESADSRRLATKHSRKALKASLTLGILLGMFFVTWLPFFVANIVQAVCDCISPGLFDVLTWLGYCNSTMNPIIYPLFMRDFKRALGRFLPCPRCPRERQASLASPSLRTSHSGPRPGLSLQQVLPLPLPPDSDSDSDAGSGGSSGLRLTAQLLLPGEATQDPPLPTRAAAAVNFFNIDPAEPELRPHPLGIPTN

Consider `Cc1cc(C)c(OCCOCCN2CCN(CCc3ccccc3)CC2)c(C)c1.Cl.Cl`, for which the ED50 in the series on Mus musculus [1] turned out to be 18 mg/kg. For the same compound, the Time with Mus musculus [2] came out at 173.8 s; with Mus musculus [9], 170.5 s; with Mus musculus [15], 178.4 s. Also, the maximum response (Emax) stood at 10% in series [3] and 45% in series [4]. In addition, the inhibition constant (Ki) was found to be 2150 nM in series [5]; 1050 nM in [8]; 552 nM in series [12]; 2810 nM in [16]; 772 nM in [20]. Also, the Activity entry was “Non-Toxic” in the series on Mus musculus [6], “Non-Toxic” with Mus musculus [13], “Non-Toxic” in the series on Mus musculus [17] and “Toxic” in the series on Mus musculus [18]. Further, the outcome in the series with Mus musculus [7] was Active. Moreover, the Kb in [10] is 291 nM. In addition, the IC50 in series [11] turned out to be 1180 nM. The TD50 at 0.5 h in series [14] is 53.3 mg/kg. The inhibition result at D(2) dopamine receptor is “inactive”. The selectivity ratio in [19] amounted to 2.96.

The record behind these values is ChEMBL document CHEMBL4190389, “Synthesis and activity of di- or trisubstituted N-(phenoxyalkyl)- or N-{2-[2-(phenoxy)ethoxy]ethyl}piperazine derivatives on the central nervous system” (Bioorg Med Chem Lett, 2018).
